# The source made the active and inactive calls. The rule behind the calls is not given here.
# Columns and labels:
# [1] = Stability of the human bone graft-bound drug in phosphate buffer saline after 7 days by immunofluorescent staining; type: ADME; settings: 168 h
# How it was run: (§1)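 About 10 mg modified allograft held 7 days at 37°C in 1 ml water, PBS, DMEM-F-12 with 10% FBS, or S. aureus in TSB (bacteria removed by 30 min sonication in 1% SDS), or kept dry in air; then PBS-washed, blocked in 10% FBS/PBS 1 h, rabbit anti-VAN IgG 1:500 at 4°C 12 h, Alexa Fluor 488 anti-rabbit 1:1,000 RT 1 h, viewed by epifluorescence.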
# Staphylococcus aureus [2] = assay: Antibacterial activity against Staphylococcus aureus Xen36 infected in drug treated human morselized bone allograft assessed as inhibition of biofilm formation after 5 hrs by confocal laser scanning microscopy; type: functional, organism-based
# How it was run: (§2)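 Allograft morsels challenged with S. aureus (1 ml, 1 × 10^4 CFU/ml) in TSB at 37°C without agitation for 5 or 12 h, washed three times in PBS, stained with Live/Dead BacLight (20 min, RT), imaged by confocal laser scanning microscopy with Z-plane optical sectioning and reconstruction.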
# Staphylococcus aureus [3] = assay: Antibacterial activity against Staphylococcus aureus Xen36 infected in drug treated human morselized bone allograft assessed as inhibition of biofilm formation after 12 hrs by confocal laser scanning microscopy; type: functional, organism-based; how it was run: as §2
# Homo sapiens = organism: Homo sapiens; assay: Binding affinity to human morselized allograft bone by immunohistochemical analysis
# How it was run: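 Human cancellous/cortical bone granules (0.5–2.0 mm), EDTA-treated, with covalently coupled VAN and washed until eluent gave no S. aureus disk-diffusion inhibition. PBS-washed ×3, blocked 1 h in 10% FBS/PBS, rabbit anti-VAN IgG (1:500) 12 h at 4°C, Alexa 488 anti-rabbit (1:1,000) 1 h RT, epifluorescence read-out. Uncoupled bone as control.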
# [4] = Stability of the human bone graft-bound drug 7 days after incubation with Staphylococcus aureus in trypticase soy broth by immunofluorescent staining; type: ADME; settings: 168 h; how it was run: as §1
# Staphylococcus aureus [5] = assay: Antibacterial activity against Staphylococcus aureus Xen36 infected in drug treated human morselized bone allograft assessed as reduction of bacterial count after 12 hrs followed by additional 4 hrs in presence of 10 ug/ml of drug by colony counting; type: functional, organism-based
# How it was run: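 Control or modified allograft incubated with S. aureus (1 ml, 10^4 CFU/ml) in TSB 12 h, either with 10 μg/ml solution VAN added alongside inoculum, or washed, transferred and given 4 h in TSB with 10 μg/ml VAN; after 16 h total, washed, adherent bacteria sonicated off, plated and counted, expressed as % of control per condition.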
# [6] = Stability of the human bone graft-bound drug in water after 7 days by immunofluorescent staining; type: ADME; settings: 168 h; how it was run: as §1
# [7] = Stability of the human bone graft-bound drug in dulbecco modified eagle medium after 7 days by immunofluorescent staining; type: ADME; settings: 168 h; how it was run: as §1
# [8] = Cytotoxicity in human FOB on drug treated bone allograft assessed as morphological changes after 48 hrs by propidium iodide staining
# How it was run: (§3)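 Cortical allograft pieces (1 × 1 cm; 70% ethanol, PBS and medium rinses, 10 min UV) seeded with 1 ml of 50,000 cells/ml hFOB in DMEM-F-12 with 10% FBS; after 48 h fixed (4% paraformaldehyde), permeabilized (0.1% Triton X-100), stained with Alexa 488-phalloidin and propidium iodide 30 min RT, imaged by confocal microscopy.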
# [9] = Cytotoxicity in human FOB on drug treated bone allograft assessed as release of lactate dehydrogenase after 1 day; settings: 24 h
# How it was run: (§4)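 hFOB cells grown on flat cortical allograft 1 or 3 days; LDH released into medium measured with Tox-7 kit, given as percentage of released over total cellular LDH, normalized to day 1 controls; at least three experiments, means ± standard errors.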
# [10] = Stability of the human bone graft-bound drug in air after 7 days by immunofluorescent staining; type: ADME; settings: 168 h; how it was run: as §1
# Staphylococcus aureus [11] = assay: Antibacterial activity against Staphylococcus aureus Xen36 infected in drug treated human morselized bone allograft assessed as inhibition of biofilm formation after 6 hrs by scanning electron microscopy; type: functional, organism-based
# How it was run: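 Allograft morsels exposed to S. aureus in TSB for 6 h, then examined by scanning electron microscopy at low magnification, ×1,500 and ×4,000 for adherent bacteria and biofilm.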
# [12] = Cytotoxicity in human FOB on drug treated bone allograft assessed as increase of protein level after 3 days; settings: 72 h
# How it was run: (§5)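 hFOB cells cultured on sterilized flat cortical allograft in DMEM-F-12 with 10% FBS for 1 or 3 days, lysed with M-PER buffer 30 min with shaking; total protein by Bradford assay as index of adhesion and proliferation; at least three experiments, means ± standard errors.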
# [13] = Cytotoxicity in human FOB on drug treated bone allograft assessed as release of lactate dehydrogenase after 3 days; settings: 72 h; how it was run: as §4
# [14] = Cytotoxicity in human FOB on drug treated bone allograft assessed as changes on cytoskeletal architecture after 48 hrs by propidium iodide staining; how it was run: as §3
# Escherichia coli = assay: Antibacterial activity against Escherichia coli DH5[alpha] infected in drug treated human morselized bone allograft assessed as reduction of bacterial count after up to 12 hrs by colony counting; type: functional, organism-based
# How it was run: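 Sterilized allograft granules (0.5–2.0 mm, human cancellous/cortical) incubated without agitation at 37°C in TSB with 1 ml of 1 × 10^4 CFU/ml bacteria (overnight TSB culture, 250 rpm, 37°C) for 2, 5, 8 or 12 h; washed three times with PBS, three more times, sonicated 5 min in 0.3% Tween 80/PBS, serially diluted, plated on Petrifilms and colonies counted; S. aureus shown as % of control per time point.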
# [15] = Cytotoxicity in human FOB on drug treated bone allograft assessed as increase of protein level after 1 day; settings: 24 h; how it was run: as §5
smiles,measurement,setting,value
CN[C@H](CC(C)C)C(=O)N[C@H]1C(=O)N[C@@H](CC(N)=O)C(=O)N[C@H]2C(=O)N[C@H]3C(=O)N[C@H](C(=O)N[C@H](C(=O)O)c4cc(O)cc(O)c4-c4cc3ccc4O)[C@H](O)c3ccc(c(Cl)c3)Oc3cc2cc(c3O[C@@H]2O[C@H](CO)[C@@H](O)[C@H](O)[C@H]2O[C@H]2C[C@](C)(N)[C@H](O)[C@H](C)O2)Oc2ccc(cc2Cl)[C@H]1O [VANCOMYCIN],Stability,[1],Stable
same,Activity,Staphylococcus aureus [2],Active
same,Activity,Staphylococcus aureus [3],Active
same,Activity,Homo sapiens,Active
same,Stability,[4],Stable
same,Activity,Staphylococcus aureus [5],Active
same,Stability,[6],Stable
same,Stability,[7],Stable
same,Activity,[8],Non-toxic
same,Activity,[9],Non-toxic
same,Stability,[10],Stable
same,Activity,Staphylococcus aureus [11],Active
same,Activity,[12],Non-toxic
same,Activity,[13],Non-toxic
same,Activity,[14],Non-toxic
same,Activity,Escherichia coli,inactive
same,Activity,[15],Toxic

# From ChEMBL document CHEMBL1687840, “Vancomycin bonded to bone grafts prevents bacterial colonization” (Antimicrob Agents Chemother, 2011)
